Where a chain is given by its changes, count along the chain named. Entries after “also recorded” stand apart in the source; their conditions may differ.
How the values were obtained:
BT-474 cells = test: Cell migration assay; format: cell-based; settings: HER2-positive, MSI-1436 5 µM
PTP1B1-405 [1] = molecular target: T1, PTP1B1-405 (Homo sapiens, UniProt P18031); test: PTP assay with DiFMUP substrate; format: biochemical
T1 sequence (P18031 1-405): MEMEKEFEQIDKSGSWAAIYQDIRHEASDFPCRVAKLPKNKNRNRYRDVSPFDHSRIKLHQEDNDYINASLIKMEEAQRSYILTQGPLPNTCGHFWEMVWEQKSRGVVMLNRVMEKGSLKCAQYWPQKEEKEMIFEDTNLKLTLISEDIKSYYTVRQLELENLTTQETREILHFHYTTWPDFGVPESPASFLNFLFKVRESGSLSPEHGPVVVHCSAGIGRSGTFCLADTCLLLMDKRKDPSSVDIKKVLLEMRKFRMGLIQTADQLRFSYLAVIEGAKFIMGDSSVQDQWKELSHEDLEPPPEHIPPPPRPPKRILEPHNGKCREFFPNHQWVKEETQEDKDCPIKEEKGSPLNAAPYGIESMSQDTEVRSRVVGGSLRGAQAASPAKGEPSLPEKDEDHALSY

[2] = molecular target: T2, PTP1B in tumor lysates from NDL2 mice (Mus musculus, UniProt P35821); test: Binding assay with bead-immobilized compound in tumor lysates; settings: confirmed by immunoblotting
T2 sequence (P35821 1-432): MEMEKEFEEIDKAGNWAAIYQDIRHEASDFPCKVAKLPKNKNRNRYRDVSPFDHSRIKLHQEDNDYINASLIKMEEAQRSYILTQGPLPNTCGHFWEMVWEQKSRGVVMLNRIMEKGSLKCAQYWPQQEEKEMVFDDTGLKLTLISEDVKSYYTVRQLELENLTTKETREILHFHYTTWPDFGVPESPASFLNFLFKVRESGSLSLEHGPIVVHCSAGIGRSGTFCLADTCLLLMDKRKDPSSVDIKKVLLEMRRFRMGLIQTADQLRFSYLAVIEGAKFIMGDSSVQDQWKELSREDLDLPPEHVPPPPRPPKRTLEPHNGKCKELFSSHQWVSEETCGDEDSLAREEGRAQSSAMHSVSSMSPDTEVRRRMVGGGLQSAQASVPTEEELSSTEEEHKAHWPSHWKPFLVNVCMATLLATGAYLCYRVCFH
Method in brief: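 Test compound was coupled through its primary amine to NHS-activated magnetic beads (1 mM, 100 mM triethylamine, 8 h, 4°C), and free NHS groups were blocked with 0.8 M aminoethanol. Beads were incubated with 0–1 mg NDL2 tumour lysate protein and washed. Bound protein was eluted by heat in SDS sample buffer, run on 10% SDS-PAGE and identified by immunoblotting. Beads carrying a related amine compound served as negative control.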

PTP1B1-321 [3] = molecular target: T3, PTP1B1-321 (Homo sapiens, UniProt P18031); test: PTP assay with DiFMUP substrate; format: biochemical
T3 sequence (P18031 1-321): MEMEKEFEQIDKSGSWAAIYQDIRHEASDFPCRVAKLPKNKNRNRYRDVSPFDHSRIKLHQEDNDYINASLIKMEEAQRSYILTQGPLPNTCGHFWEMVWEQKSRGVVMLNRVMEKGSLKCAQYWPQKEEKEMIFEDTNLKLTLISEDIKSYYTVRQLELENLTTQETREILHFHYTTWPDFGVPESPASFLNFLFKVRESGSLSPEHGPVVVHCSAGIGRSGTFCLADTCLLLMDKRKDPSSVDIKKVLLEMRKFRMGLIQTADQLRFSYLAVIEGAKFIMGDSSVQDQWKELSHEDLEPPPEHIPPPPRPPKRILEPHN

PTP1B1-405 [4] = molecular target: T1, PTP1B1-405; test: Gel filtration
[5] = tested on: NDL2 mammary tumors and lung metastasis; test: NDL2 transgenic mouse model of breast cancer; format: in vivo
Method in brief: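 NDL2 mice with palpable tumours were randomised to saline or test compound (5 or 10 mg/kg, 100 μl) i.p. every third day for 45 days, using freshly prepared solutions. Animals were killed after 45 d, and tumours were removed, counted and weighed. Whole lungs were sectioned, H&E-stained and scored for metastases. Groups had six animals; Student t-test was used.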

[6] = tested on: tyrosine phosphorylation-dependent signaling in tumors; test: Immunoblotting of tumor lysates from NDL2 mice; format: in vivo; settings: tumor samples from treated NDL2 animals
Method in brief: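 Tumours from treated NDL2 mice were dissected free of connective tissue, ground under liquid nitrogen and lysed 30 min on ice. Lysis buffer: HEPES pH 7.4, glycerol, Triton X-100, NaCl, EGTA, 1 mM orthovanadate, 20 mM NaF, protease inhibitors. Lysates were cleared at 12,000 x g, 15 min, 4 °C. Lysate (20 μg) was blotted with anti-phosphotyrosine (4G10), anti-p62DOK and anti-phospho-Erk, then stripped and reprobed with total-protein antibodies.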

PTP1B1-321 [7] = molecular target: T3, PTP1B1-321; test: Binding of recombinant protein to bead-immobilized compound; settings: in vitro
Method in brief: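 Beads were washed in the same buffer plus 0.01% NP-40 and 1% glycerol, then heat-eluted in SDS sample buffer. Eluates were run on 10% SDS-PAGE and stained with Coomassie or silver.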

[8] = tested on: BT474 xenografts re-expressing wild type or L192A/S372P PTP1B; test: BT474 xenografts with PTP1B suppressed and re-expressed; format: in vivo, mouse; settings: 5 mg/kg, two independent experiments
Method in brief: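 BT474 cells with PTP1B suppressed by RNAi and re-expressing wild type or mutant PTP1B were used. Luciferase-expressing cells (5×10^6) were injected orthotopically into mammary fat pads of SCID-beige mice in 1:1 DMEM/growth factor-reduced Matrigel. Mice were randomised to saline or test compound 5 mg/kg i.p. every third day. Tumours were followed by luciferin imaging and by palpation (volume = width2 × length/2) three times weekly.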

PTP1B1-405 V370P = molecular target: T4, PTP1B1-405 V370P (Homo sapiens, UniProt P18031, V370P); test: PTP assay, helix α9′ point mutant; format: biochemical; settings: S372P, R373P versus wild type
T4 sequence (P18031 1-405 V370P): T1 sequence (P18031 1-405) with V370P

[9] = 5 mg/kg intraperitoneally every third day, relative to control

mode of inhibition (PTP1B1-405 [1]): reversible non-competitive inhibitor
mode of inhibition (PTP1B1-321 [3]): reversible non-competitive inhibitor
calculated molecular weight of PTP1B1-405 (PTP1B1-405 [4]; in the presence of the inhibitor (~47k in the absence)): ~ 43 k
binding to bead-immobilized compound (PTP1B1-321 [7]): bound
increase of Ki by helix-destabilizing Pro mutations (PTP1B1-405 V370P): 10–20 fold
SMILES: CC(C)[C@@H](CC[C@@H](C)[C@H]1CC[C@H]2[C@@H]3[C@H](O)C[C@H]4C[C@@H](NCCCNCCCCNCCCN)CC[C@]4(C)[C@H]3CC[C@]12C)OS(=O)(=O)O [MSI-1436, Trodusquemine]
migration (BT-474 cells): attenuated migration
retention of 50 kDa band (PTP1B) by compound beads [2]: PTP1B was cleared from the lysate; also recorded: retained
oligomerization of the phosphatase (PTP1B1-405 [4]): did not cause the phosphatase to oligomerize
tumor number [5, 9]: marked decrease
tumor size [5, 9]: marked decrease
lung metastasis ([5]; 5 or 10 mg/kg intraperitoneally every third day): essentially abrogated
phosphorylation of p44/42 MAP kinase [6]: decrease
tyrosine phosphorylation of p62DOK [6]: significant increase
sensitivity of xenografts re-expressing wild type PTP1B versus mutant protein [8]: more sensitive
